# Experimental data published in ChEMBL document CHEMBL1144782, “Isoindolo[2,1-a]quinoxaline derivatives, novel potent antitumor agents with dual inhibition of tubulin polymerization and topoisomerase I” (2008).
# Several values for one entry are separate records, joined by “and”; a condition that tells them apart may be missing. Equal entries are not always repeated.
# Experiments:
# HOP-92 = experiment: Antitumor activity against human HOP92 cells; type: functional; conditions: for TGI: read-out: pTGI (converted)
# Method in brief: (§1)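 Run by the NCI in its in vitro disease-oriented screen of about 60 human tumour cell lines. For each line it reports pGI50 (50% net growth inhibition), pTGI (total growth inhibition) and pLC50 (50% net cell death), each as –log molar concentration. Where an effect was not reached within the tested range, the highest tested concentration was used.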
# NCI-H23 = experiment: Antitumor activity against human NCI-H23 cells; type: functional; conditions: for TGI: read-out: pTGI (converted); method in brief: as §1
# NCI-H522 = experiment: Antitumor activity against human NCI-H522 cells; type: functional; conditions: for CC50: read-out: Log LC50 (the source's name) (converted); for TGI: read-out: pTGI (converted); method in brief: as §1
# KM12 = experiment: Antitumor activity against human KM12 cells; type: functional; conditions: for TGI: read-out: pTGI (converted); method in brief: as §1
# SF-295 = experiment: Antitumor activity against human SF295 cells; type: functional; conditions: for CC50: read-out: Log LC50 (the source's name) (converted); for TGI: read-out: pTGI (converted); method in brief: as §1
# LOX IMVI = experiment: Antitumor activity against human LOXIMVI cells; type: functional; conditions: for TGI: read-out: pTGI (converted); method in brief: as §1
# Malme-3M = experiment: Antitumor activity against human MALME3M cells; type: functional; conditions: for CC50: read-out: Log LC50 (the source's name) (converted); for TGI: read-out: pTGI (converted); method in brief: as §1
# M14 = experiment: Antitumor activity against human M14 cells; type: functional; conditions: for CC50: read-out: Log LC50 (the source's name) (converted); for TGI: read-out: pTGI (converted); method in brief: as §1
# SK-MEL-5 = experiment: Antitumor activity against human SKMEL5 cells; type: functional; conditions: for TGI: read-out: pTGI (converted); method in brief: as §1
# UACC-62 = experiment: Antitumor activity against human UACC62 cells; type: functional; conditions: for TGI: read-out: pTGI (converted)
# Method in brief: (§2)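 NCI 60-cell-line screen. Parameters were GI50 (50% net growth inhibition), TGI and LC50, each reported as –log molar concentration. Where an effect was not reached within the tested range, the highest tested concentration was used in the calculation.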
# SK-OV-3 = experiment: Antitumor activity against human SKOV3 cells; type: functional; conditions: for TGI: read-out: pTGI (converted); method in brief: as §1
# 786-0 = experiment: Antitumor activity against human 786-0 cells; type: functional; conditions: for CC50: read-out: Log LC50 (the source's name) (converted); for TGI: read-out: pTGI (converted); method in brief: as §1
# ACHN = experiment: Antitumor activity against human ACHN cells; type: functional; conditions: for TGI: read-out: pTGI (converted); method in brief: as §1
# CAKI-1 = experiment: Antitumor activity against human CAKI1 cells; type: functional; conditions: for TGI: read-out: pTGI (converted); method in brief: as §1
# RXF 393 = experiment: Antitumor activity against human RXF393 cells; type: functional; conditions: for CC50: read-out: Log LC50 (the source's name) (converted); for TGI: read-out: pTGI (converted); method in brief: as §1
# Tubulin (Sus scrofa) = Tubulin (Sus scrofa) (UniProt P02554+P02550); experiment: Inhibition of pig brain tubulin polymerization
# Sequence of Tubulin (Sus scrofa) (P02550 whole entry, looked up): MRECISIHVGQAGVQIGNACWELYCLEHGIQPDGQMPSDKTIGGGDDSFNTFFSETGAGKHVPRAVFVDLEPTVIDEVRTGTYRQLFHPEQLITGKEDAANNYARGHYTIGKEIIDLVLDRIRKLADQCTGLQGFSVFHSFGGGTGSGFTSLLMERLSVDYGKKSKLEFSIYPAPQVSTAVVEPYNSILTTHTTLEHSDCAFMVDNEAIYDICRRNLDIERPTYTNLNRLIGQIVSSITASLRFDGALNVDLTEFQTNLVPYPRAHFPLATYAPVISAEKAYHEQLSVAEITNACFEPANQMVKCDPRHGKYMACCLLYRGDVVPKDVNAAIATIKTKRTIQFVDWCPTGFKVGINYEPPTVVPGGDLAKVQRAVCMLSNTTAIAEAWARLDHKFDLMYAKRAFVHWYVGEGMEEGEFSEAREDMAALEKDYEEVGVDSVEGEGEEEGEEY
# Sequence of Tubulin (Sus scrofa) (P02554 whole entry, looked up): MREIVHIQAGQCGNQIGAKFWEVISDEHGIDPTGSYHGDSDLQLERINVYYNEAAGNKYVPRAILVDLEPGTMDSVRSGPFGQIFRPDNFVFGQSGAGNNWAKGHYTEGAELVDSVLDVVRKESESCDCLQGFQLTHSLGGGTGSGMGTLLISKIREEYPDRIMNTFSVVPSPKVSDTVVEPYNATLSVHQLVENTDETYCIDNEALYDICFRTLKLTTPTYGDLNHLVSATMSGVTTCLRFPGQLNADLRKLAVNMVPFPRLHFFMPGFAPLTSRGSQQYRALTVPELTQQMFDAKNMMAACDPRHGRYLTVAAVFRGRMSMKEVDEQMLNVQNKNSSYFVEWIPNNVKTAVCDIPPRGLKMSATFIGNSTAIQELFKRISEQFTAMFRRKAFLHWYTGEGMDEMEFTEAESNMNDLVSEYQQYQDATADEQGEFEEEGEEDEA
# BT-549 = experiment: Antitumor activity against human BT549 cells; type: functional; conditions: for TGI: read-out: pTGI (converted); method in brief: as §1
# RPMI-8226 = experiment: Antitumor activity against human RPMI8226 cells; type: functional; conditions: for CC50: read-out: Log LC50 (the source's name) (converted); for TGI: read-out: pTGI (converted); method in brief: as §1
# SR = experiment: Antitumor activity against human SR cells; type: functional; conditions: for TGI: read-out: pTGI (converted); method in brief: as §2
# SN12C = experiment: Antitumor activity against human SN12C cells; type: functional; conditions: for TGI: read-out: pTGI (converted); method in brief: as §1
# DU-145 = experiment: Antitumor activity against human DU145 cells; type: functional; conditions: for CC50: Homo sapiens, DU-145, read-out: Log LC50 (the source's name) (converted); method in brief: as §1
# MCF7 [1] = experiment: Antitumor activity against human MCF7 cells; type: functional; conditions: for TGI: read-out: pTGI (converted); method in brief: as §1
# Hs-578T = experiment: Antitumor activity against human HS578T cells; type: functional; conditions: for CC50: read-out: Log LC50 (the source's name) (converted); for TGI: read-out: pTGI (converted); method in brief: as §1
# MCF7 [2] = experiment: Resistance index, Ratio of GI50 for human multidrug-resistant MCF7 cells to GI50 for human MCF7 cells; type: functional
# Method in brief: (§3)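 Growth inhibition by MTT after 72 h incubation. Resistant sublines: LoVoDoxo and MCF-7 MDR were kept in 0.1 µg/mL doxorubicin; CEMVbl-100 was selected against vinblastine. GI50 given as mean ± SEM of three independent experiments. Resistance index is resistant-line GI50 over parental GI50.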
# CCRF-CEM = experiment: Growth inhibition of human CEM cells after 72 hrs by MTT assay; type: functional; method in brief: as §3
compound,measurement,setting,value
Cc1cc2[nH]c(=O)c3c4ccccc4cn3c2cc1C,GI50,HOP-92,15.5 µM
same,LC50,HOP-92,58.9 µM
same,TGI,HOP-92,30.2 µM
same,GI50,NCI-H23,14.8 µM
same,LC50 (50% net cell kill),NCI-H23,69.2 µM
same,TGI,NCI-H23,32.4 µM
same,GI50,NCI-H522,14.5 µM
same,CC50,NCI-H522,66.1 µM
same,TGI,NCI-H522,30.9 µM
same,GI50,KM12,7.08 µM
same,LC50 (50% net cell death),KM12,52.5 µM
same,TGI,KM12,21.4 µM
same,GI50,SF-295,12.3 µM
same,CC50,SF-295,66.1 µM
same,TGI,SF-295,28.2 µM
same,GI50,LOX IMVI,2.04 µM
same,LC50 (50% net cell kill),LOX IMVI,7.94 µM
same,TGI,LOX IMVI,3.98 µM
same,GI50,Malme-3M,22.4 µM
same,CC50,Malme-3M,63.1 µM
same,TGI,Malme-3M,37.2 µM
same,GI50,M14,13.5 µM
same,CC50,M14,52.5 µM
same,TGI,M14,26.9 µM
same,GI50,SK-MEL-5,13.5 µM
same,LC50,SK-MEL-5,64.6 µM
same,TGI,SK-MEL-5,29.5 µM
same,GI50,UACC-62,16.6 µM
same,LC50,UACC-62,60.3 µM
same,TGI,UACC-62,31.6 µM
same,GI50,SK-OV-3,18.2 µM
same,LC50 (50% net cell kill),SK-OV-3,64.6 µM
same,TGI,SK-OV-3,34.7 µM
same,GI50,786-0,10.7 µM
same,CC50,786-0,47.9 µM
same,TGI,786-0,22.9 µM
same,GI50,ACHN,10.2 µM
same,LC50 (50% net cell kill),ACHN,53.7 µM
same,TGI,ACHN,23.4 µM
same,GI50,CAKI-1,5.37 µM
same,LC50,CAKI-1,49 µM
same,TGI,CAKI-1,17.8 µM
same,GI50,RXF 393,12 µM
same,CC50,RXF 393,63.1 µM
same,TGI,RXF 393,27.5 µM
same,Activity,Tubulin (Sus scrofa),> 10 µM
same,GI50,BT-549,19.5 µM
same,LC50 (50% net cell kill),BT-549,85.1 µM
same,TGI,BT-549,40.7 µM
same,GI50,RPMI-8226,6.76 µM
same,CC50,RPMI-8226,> 100 µM
same,TGI,RPMI-8226,29.5 µM
same,GI50,SR,2.57 µM
same,LC50,SR,49 µM
same,TGI,SR,5.75 µM
same,GI50,SN12C,6.03 µM
same,LC50,SN12C,56.2 µM
same,TGI,SN12C,20.4 µM
same,GI50,DU-145,13.8 µM and 30.2 µM
same,CC50,DU-145,64.6 µM
same,GI50,MCF7 [1],11.7 µM
same,LC50 (50% net cell kill),MCF7 [1],> 100 µM
same,TGI,MCF7 [1],> 100 µM
same,GI50,Hs-578T,25.1 µM
same,CC50,Hs-578T,> 100 µM
same,TGI,Hs-578T,60.3 µM
same,RatioGI50,MCF7 [2],1.8
same,GI50,CCRF-CEM,15.5 µM
Cc1cccc2c1[nH]c(=O)c1c3ccccc3cn21,GI50,HOP-92,3.98 µM
same,LC50,HOP-92,> 100 µM
same,TGI,HOP-92,32.4 µM
same,GI50,NCI-H23,17.4 µM
same,LC50 (50% net cell kill),NCI-H23,87.1 µM
same,TGI,NCI-H23,38.9 µM
same,GI50,NCI-H522,6.46 µM
same,CC50,NCI-H522,> 100 µM
same,TGI,NCI-H522,64.6 µM
same,GI50,KM12,3.39 µM
same,LC50 (50% net cell death),KM12,> 100 µM
same,TGI,KM12,22.9 µM
same,GI50,SF-295,2.63 µM
same,CC50,SF-295,> 100 µM
same,TGI,SF-295,25.1 µM
same,GI50,LOX IMVI,6.17 µM
same,LC50 (50% net cell kill),LOX IMVI,42.7 µM
same,TGI,LOX IMVI,18.2 µM
same,GI50,Malme-3M,8.32 µM
same,CC50,Malme-3M,67.6 µM
same,TGI,Malme-3M,24.5 µM
same,GI50,M14,12.6 µM
same,CC50,M14,77.6 µM
same,TGI,M14,30.9 µM
same,GI50,SK-MEL-5,11.7 µM
same,LC50,SK-MEL-5,49 µM
same,TGI,SK-MEL-5,24 µM
same,GI50,UACC-62,6.92 µM
same,LC50,UACC-62,95.5 µM
same,TGI,UACC-62,28.2 µM
same,GI50,SK-OV-3,27.5 µM
same,LC50 (50% net cell kill),SK-OV-3,> 100 µM
same,TGI,SK-OV-3,> 100 µM
same,GI50,786-0,5.89 µM
same,CC50,786-0,> 100 µM
same,TGI,786-0,32.4 µM
same,GI50,ACHN,4.07 µM
same,LC50 (50% net cell kill),ACHN,> 100 µM
same,TGI,ACHN,22.4 µM
same,GI50,CAKI-1,2.19 µM
same,LC50,CAKI-1,> 100 µM
same,TGI,CAKI-1,8.71 µM
same,GI50,RXF 393,9.12 µM
same,CC50,RXF 393,> 100 µM
same,TGI,RXF 393,38 µM
same,Activity,Tubulin (Sus scrofa),> 10 µM
same,GI50,BT-549,12 µM
same,LC50 (50% net cell kill),BT-549,> 100 µM
same,TGI,BT-549,58.9 µM
same,GI50,RPMI-8226,2 µM
same,CC50,RPMI-8226,60.3 µM
same,TGI,RPMI-8226,7.08 µM
same,GI50,SR,1.55 µM
same,LC50,SR,12.6 µM
same,TGI,SR,4.17 µM
same,GI50,SN12C,1.82 µM
same,LC50,SN12C,> 100 µM
same,TGI,SN12C,19.1 µM
same,GI50,DU-145,5.25 µM and 17.4 µM
same,CC50,DU-145,41.7 µM
same,GI50,MCF7 [1],< 0.01 µM
same,LC50 (50% net cell kill),MCF7 [1],39.8 µM
same,TGI,MCF7 [1],12.6 µM
same,GI50,Hs-578T,21.9 µM
same,CC50,Hs-578T,> 100 µM
same,TGI,Hs-578T,64.6 µM
same,RatioGI50,MCF7 [2],2.2
same,GI50,CCRF-CEM,2.9 µM
